Data as given in ChEMBL document CHEMBL1139880, “Potent and selective agonists of human melanocortin receptor 5: cyclic analogues of alpha-melanocyte-stimulating hormone” (J Med Chem, 2007).
Starred links: 1 amine or outer side, 2 acyl side, 3 side chain; linkers in the order of their positions; H or OH if unused. Positions of bridges follow the written chain, without caps; N, C: chain ends. Non-standard residues stand in square brackets, D forms with d. Residues, ends and D or L forms follow the SMILES beside them. ξ: configuration not given here. X2 = O=C([C@@H](Cc1ccc(Cc2ccccc2)cc1)N[*:1])[*:2]; X7 = O=C([C@H](Cc1ccc(Cc2ccccc2)cc1)N[*:1])[*:2]; Oic(3aξ,7aξ) = O=C(O)[C@@H]1CC2CCCCC2N1; Pip = O=C(O)[C@@H]1CCCCN1; Nle = CCCC[C@H](N)C(=O)O

Legend:
Melanocortin receptor 5 [1] = biological target: T1, Melanocortin receptor 5 (Homo sapiens, UniProt P33032); test: Agonist activity at human MC5R expressed in CHO cells assessed as cAMP accumulation; format: functional, cell-based
Melanocortin receptor 4 [2] = biological target: T2, Melanocortin receptor 4 (Homo sapiens, UniProt P32245); test: Displacement of [125I]NDPalphaMSH from human cloned MC4R expressed in CHO cells; format: cell-based
Melanocortin receptor 5 [3] = biological target: T1, Melanocortin receptor 5; test: Displacement of [125I]NDPalphaMSH from human cloned MC5R expressed in CHO cells; format: cell-based
Melanocortin receptor 3 [4] = biological target: T3, Melanocortin receptor 3 (Homo sapiens, UniProt P41968); test: Displacement of [125I]NDPalphaMSH from human cloned MC3R expressed in CHO cells; format: cell-based
[5] = biological target: T4, Melanocyte-stimulating hormone receptor (Homo sapiens, UniProt Q01726); test: Displacement of [125I]NDPalphaMSH from human cloned melanocortin receptor 1b expressed in CHO cells; format: cell-based
Target sequence in this assay (Q01726 whole entry): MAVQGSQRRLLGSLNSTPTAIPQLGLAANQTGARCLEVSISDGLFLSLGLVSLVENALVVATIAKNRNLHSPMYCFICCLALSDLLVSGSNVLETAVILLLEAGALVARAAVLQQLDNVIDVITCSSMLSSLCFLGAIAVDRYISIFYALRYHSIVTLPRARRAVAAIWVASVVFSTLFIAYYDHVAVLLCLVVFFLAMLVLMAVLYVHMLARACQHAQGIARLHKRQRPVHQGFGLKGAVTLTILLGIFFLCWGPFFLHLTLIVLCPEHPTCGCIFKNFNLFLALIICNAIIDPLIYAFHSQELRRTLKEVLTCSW

[6] = biological target: T4, Melanocyte-stimulating hormone receptor; test: Agonist activity at human melanocortin receptor 1b expressed in CHO cells assessed as cAMP accumulation; format: functional, cell-based
Outline: (§1)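 Dissociated CHO cells were spun 5 min and resuspended in Earle's balanced salt solution with 10 mM HEPES pH 7.5, 5 mM MgCl2, 1 mM glutamine and 1 mg/mL BSA. They were incubated 40 min at room temperature with compound (0.003–5000 nM) plus 0.6 mM IBMX, then lysed with 0.1 M HCl. cAMP was measured by Flashplate cAMP assay.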
Target sequence in this assay (Q01726 whole entry): as above

Melanocortin receptor 3 [7] = biological target: T3, Melanocortin receptor 3; test: Agonist activity at human MC3R expressed in CHO cells assessed as cAMP accumulation at 1 uM relative to [125I]NDPalphaMSH; format: functional, cell-based
[8] = biological target: T4, Melanocyte-stimulating hormone receptor; test: Agonist activity at human melanocortin receptor 1b expressed in CHO cells assessed as cAMP accumulation at 1 uM relative to [125I]NDPalphaMSH; format: functional, cell-based
Target sequence in this assay (Q01726 whole entry, looked up): as the sequence (Q01726 whole entry) above

Melanocortin receptor 3 [9] = biological target: T3, Melanocortin receptor 3; test: Agonist activity at human MC3R expressed in CHO cells assessed as cAMP accumulation; format: functional, cell-based; outline: as §1
Melanocortin receptor 3 [10] = biological target: T3, Melanocortin receptor 3; test: Agonist activity at human MC3R expressed in CHO cells assessed as cAMP accumulation at 10 uM relative to [125I]NDPalphaMSH; format: functional, cell-based
Melanocortin receptor 4 [11] = biological target: T2, Melanocortin receptor 4; test: Agonist activity at human MC4R expressed in CHO cells assessed as cAMP accumulation at 10 uM relative to [125I]NDPalphaMSH; format: functional, cell-based

T2 sequence (P32245 whole entry): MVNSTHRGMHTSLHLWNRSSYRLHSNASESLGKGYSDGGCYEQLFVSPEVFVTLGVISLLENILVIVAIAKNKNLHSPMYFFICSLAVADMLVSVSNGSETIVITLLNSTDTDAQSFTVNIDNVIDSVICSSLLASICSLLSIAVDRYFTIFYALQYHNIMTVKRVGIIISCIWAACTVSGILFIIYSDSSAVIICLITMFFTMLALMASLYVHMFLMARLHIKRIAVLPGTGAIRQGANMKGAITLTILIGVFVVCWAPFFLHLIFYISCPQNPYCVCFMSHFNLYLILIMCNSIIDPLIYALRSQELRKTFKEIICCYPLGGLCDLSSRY
T1 sequence (P33032 whole entry): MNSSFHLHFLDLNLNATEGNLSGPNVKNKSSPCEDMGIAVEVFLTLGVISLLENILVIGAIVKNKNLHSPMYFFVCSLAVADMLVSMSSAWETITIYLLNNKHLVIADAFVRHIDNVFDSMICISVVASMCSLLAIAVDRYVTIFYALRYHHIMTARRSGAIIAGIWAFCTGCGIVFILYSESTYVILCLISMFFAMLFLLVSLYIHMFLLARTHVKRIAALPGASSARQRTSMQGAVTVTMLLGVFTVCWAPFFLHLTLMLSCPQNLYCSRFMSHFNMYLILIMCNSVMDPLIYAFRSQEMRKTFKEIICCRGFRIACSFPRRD
T3 sequence (P41968 whole entry): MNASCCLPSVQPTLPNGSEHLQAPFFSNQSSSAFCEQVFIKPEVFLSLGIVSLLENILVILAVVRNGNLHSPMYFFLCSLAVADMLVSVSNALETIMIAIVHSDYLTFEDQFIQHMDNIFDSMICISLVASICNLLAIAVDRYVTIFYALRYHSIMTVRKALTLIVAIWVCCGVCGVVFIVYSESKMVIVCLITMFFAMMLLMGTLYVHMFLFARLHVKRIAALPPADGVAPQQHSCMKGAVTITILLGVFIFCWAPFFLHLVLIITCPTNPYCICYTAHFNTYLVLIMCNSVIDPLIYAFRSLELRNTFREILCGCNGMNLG

Row | SMILES | EC50 (Melanocortin receptor 5 [1]) | IC50 (Melanocortin receptor 4 [2]) | IC50 (Melanocortin receptor 5 [3]) | IC50 (Melanocortin receptor 3 [4]) | IC50 [5] | EC50 [6] | Activity (Melanocortin receptor 3 [7]) [%] | Activity [8] [%] | EC50 (Melanocortin receptor 3 [9]) | Activity (Melanocortin receptor 3 [10]) [%] | Activity (Melanocortin receptor 4 [11]) [%]
1 | CCCC[C@H](NC(C)=O)C(=O)N[C@H]1CC(=O)NCCCC[C@@H](C(N)=O)NC(=O)[C@H](Cc2c[nH]c3ccccc23)NC(=O)[C@@H]2CCCCN2C(=O)[C@@H](Cc2ccc(-c3ccccc3)cc2)NC(=O)[C@@H]2CCCN2C1=O | 0.031 nM (agonist) | 160 nM (antagonist) | 0.15 nM (antagonist) | 270 nM (antagonist) | 65 nM (antagonist) | 28 nM (agonist) | – | – | – | – | –
2 | CCCC[C@H](NC(C)=O)C(=O)N[C@H]1CC(=O)NCCCC[C@@H](C(N)=O)NC(=O)[C@H](Cc2c[nH]c3ccccc23)NC(=O)[C@@H]2CCCCN2C(=O)[C@H](Cc2ccc(Cc3ccccc3)cc2)NC(=O)[C@@H]2CC3CCCCC3N2C1=O (stereo not given in full) (Ac-[Nle]D[Oic(3aξ,7aξ)][X7][Pip]WK-NH2; lactam 2-7) | – | – | – | – | – | – | 2 | 3 | – | – | –
3 | CCCC[C@H](NC(C)=O)C(=O)N[C@H]1CC(=O)NCCCC[C@@H](C(N)=O)NC(=O)[C@H](Cc2c[nH]c3ccccc23)NC(=O)[C@@H]2CCCN2C(=O)[C@@H](Cc2ccc(OCC)cc2)NC(=O)[C@H](Cc2cnc[nH]2)NC1=O | 270 nM (agonist) | – | 340 nM (antagonist) | > 10000 nM | 430 nM (antagonist) | 60 nM (agonist) | – | – | > 2500 nM | – | –
4 | CCCC[C@H](NC(C)=O)C(=O)N[C@H]1CC(=O)NCCCC[C@@H](C(N)=O)NC(=O)[C@H](Cc2c[nH]c3ccccc23)NC(=O)[C@@H]2CCCCN2C(=O)[C@@H](Cc2ccc(-c3ccccc3)cc2)NC(=O)[C@@H]2Cc3ccccc3CN2C1=O | 0.45 nM (agonist) | 720 nM (antagonist) | 2.7 nM (antagonist) | 3900 nM (antagonist) | 710 nM (antagonist) | 130 nM (agonist) | – | – | – | – | –
5 | CCCC[C@H](NC(C)=O)C(=O)N[C@H]1CC(=O)NCCCC[C@@H](C(N)=O)NC(=O)[C@H](Cc2c[nH]c3ccccc23)NC(=O)[C@@H]2CCCCN2C(=O)[C@@H](Cc2ccc(Cc3ccccc3)cc2)NC(=O)[C@@H]2CC3CCCCC3N2C1=O (stereo not given in full) (Ac-[Nle]D[Oic(3aξ,7aξ)][X2][Pip]WK-NH2; lactam 2-7) | 31 nM (agonist) | 1600 nM (antagonist) | 24 nM (antagonist) | > 1000 nM | > 1000 nM | – | – | – | – | – | –
6 | CCCC[C@H](NC(C)=O)C(=O)N[C@H]1CC(=O)NCCCC[C@@H](C(N)=O)NC(=O)[C@H](Cc2c[nH]c3ccccc23)NC(=O)[C@@H]2CCCN2C(=O)[C@@H](Cc2ccc(-c3ccccc3)cc2)NC(=O)[C@@H]2CC3CCCCC3N2C1=O (stereo not given in full) | 17 nM (agonist) | 4700 nM (antagonist) | 10 nM (antagonist) | 4400 nM (antagonist) | 7800 nM (antagonist) | > 2500 nM | – | – | – | – | –
7 | CCCC[C@H](NC(C)=O)C(=O)N[C@H]1CC(=O)NCCCC[C@@H](C(N)=O)NC(=O)[C@H](Cc2cc3ccccc3[nH]2)NC(=O)[C@@H]2CCCN2C(=O)[C@@H](Cc2ccccc2)NC(=O)[C@H](Cc2cnc[nH]2)NC1=O | – | – | – | – | – | – | – | – | – | 2 | 6
8 | CCCC[C@H](NC(C)=O)C(=O)N[C@H]1CC(=O)NCCCC[C@@H](C(N)=O)NC(=O)[C@H](Cc2c[nH]c3ccccc23)NC(=O)[C@@H]2CCCCN2C(=O)[C@@H](Cc2ccc(-c3ccccc3)cc2)NC(=O)[C@H](Cc2c[nH]cn2)NC1=O | 0.37 nM (agonist) | 570 nM (antagonist) | 0.72 nM (antagonist) | 1400 nM (antagonist) | 5.9 nM (antagonist) | 3.3 nM (agonist) | – | – | 370 nM (agonist) | – | –
9 | CCCC[C@H](NC(C)=O)C(=O)N[C@H]1CC(=O)NCCCC[C@@H](C(N)=O)NC(=O)[C@H](Cc2c[nH]c3ccccc23)NC(=O)[C@@H]2CCCN2C(=O)[C@@H](CC2CCCCC2)NC(=O)[C@H](Cc2c[nH]cn2)NC1=O | – | > 10000 nM | > 10000 nM | > 10000 nM | > 10000 nM | > 2500 nM | – | – | – | – | –
10 | CCCC[C@H](NC(C)=O)C(=O)N[C@H]1CC(=O)NCCCC[C@@H](C(N)=O)NC(=O)[C@H](Cc2c[nH]c3ccccc23)NC(=O)[C@@H]2CCCN2C(=O)[C@@H](Cc2cccs2)NC(=O)[C@H](Cc2cnc[nH]2)NC1=O | > 1500 nM | – | > 5000 nM | > 5000 nM | > 5000 nM | 540 nM (agonist) | – | – | – | – | –
